In ChEMBL document CHEMBL5385915 (J Med Chem, 2024):
Values after ≈ are worked out from the molar mass of the structure shown. Active and inactive are the calls of the source. No cut-off for these calls is given here.

What was measured:
[1] = Lipophilicity, log P of the compound; assay type: physicochemical; conditions: octanol/water
[2] = Kinetic solubility in pH 7.4 PBS incubated for 5 mins by UV-spectrophotometry analysis; assay type: physicochemical; conditions: read-out: Kinetic_solubility
Outline: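 Compounds from 10 mM DMSO stock diluted in PBS pH 7.4 to a seven-point series (0.2–100 μM), final DMSO 1%, shaken 5 min at 25 °C. Turbidity read by UV at 620 nm; Log_S converted to solubility as S = 10^LogS. Nicardipine control; triplicate.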

[3] = Metabolic stability in mouse liver microsome assessed as intrinsic clearance measured upto 30 mins in presence of NADPH by LC-MS/MS analysis; assay type: ADME; conditions: liver microsomes, read-out: CLH
Outline: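 1 μM compound with 0.5 mg/mL mouse liver microsomes, with or without NADPH (1 mM), 37 °C, sampled at 0, 5, 10, 15 and 30 min. Parent loss followed by LC-MS/MS, giving mean CLint and t1/2. Two replicates per compound; up to three species-specific control compounds included.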

[4] = Metabolic stability in mouse hepatocyte assessed as intrinsic clearance measured upto 60 mins […] by LC-MS/MS analysis; assay type: ADME, cell-based; conditions: hepatocytes, 1 h
Outline: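 Mouse hepatocytes at 0.5 × 10^6 cells/mL incubated with 1 μM compound at 37 °C, sampled at 0, 10, 20, 30, 45 and 60 min. Disappearance with and without hepatocytes measured by LC-MS/MS; output is mean CLint and t1/2. Duplicate per compound, with up to three species-specific controls.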

[5] = Efflux ratio of permeability across basolateral to apical side over apical to basolateral side in human Caco-2 cells incubated for 2 hrs by LC-MS/MS analysis; assay type: ADME, cell-based
[6] = test system: Corynebacterium glutamicum; assay: Inhibition of mycolic acid biosynthesis in Corynebacterium glutamicum pks13 at 0.5 to 5 times MIC incubated for 6 hrs by TLC based autoradiography analysis; assay type: functional, organism-based
[7] = test system: Corynebacterium glutamicum; assay: Inhibition of mycolic acid biosynthesis in Corynebacterium glutamicum harboring MmpL3 at 0.5 to 5 times MIC incubated for 6 hrs by TLC based autoradiography analysis; assay type: functional, organism-based
[8] = test system: Mycolicibacterium smegmatis; assay: Antimycobacterial activity against Mycobacterium smegmatis MC(2)155 assessed as reduction in microbial growth incubated for 24 hrs by resazurin dye based assay; assay type: functional
[9] = test system: HepG2; assay: Cytotoxicity against human HepG2 cells assessed as reduction in cell viability incubated for 24 hrs in presence of glucose by MTT assay; assay type: functional, cell-based; conditions: HepG2, 24 h
[10] = test system: HepG2; assay: Cytotoxicity against human HepG2 cells assessed as reduction in cell viability incubated for 24 hrs in presence of galactose by MTT assay; assay type: functional, cell-based; conditions: HepG2, 24 h
[11] = test system: Mycobacterium tuberculosis; assay: Bactericidal activity against Mycobacterium tuberculosis H37Rv incubated for 6 to 10 days by time kill assay; assay type: functional, organism-based; conditions: dose <= 96.0 µM, time 6-10 day
Outline: (§1)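 Time-kill: 2-fold dilutions 96–3 μM in CMM MOD2, 0.1% DMSO vehicle; start 1×10^6 CFU/mL, 37 °C, 200 rpm; sampled days 0, 2, 6, 10, 14; 10-fold dilutions spotted in triplicate on 7H10, counted after 3 weeks; three biological repeats; factorial ANOVA with Tukey post hoc.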

[12] = test system: Mycobacterium tuberculosis; assay: Bactericidal activity against Mycobacterium tuberculosis H37Rv assessed as reduction in bacterial count at […] uM incubated for 6 days by time kill assay; assay type: functional; conditions: time 6 day; outline: as §1
[13] = test system: Mycobacterium tuberculosis; assay: Bactericidal activity against Mycobacterium tuberculosis H37Rv assessed as reduction in bacterial count at […] uM incubated for 14 days by time kill assay; assay type: functional; conditions: time 14 day; outline: as §1
[14] = test system: Mycobacterium tuberculosis; assay: Bactericidal activity against Mycobacterium tuberculosis H37Rv assessed as reduction in viable count at 48 uM incubated for 6 days by CV-AM staining based flow cytometry analysis; assay type: functional; conditions: time 6 day
Outline: (§2)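 H37Rv from time-kill wells (3–96 μM, 0.1% DMSO vehicle) at each time point, stained in quadruplicate 1 h, 37 °C, dark with 20 μM CV-AM and/or 20 μM Sytox Green; fixed 4% formaldehyde 1 h; flow cytometry (405/488 nm lasers); singlets gated by FSC area/height, quadrant gates P1–P4.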

[15] = test system: Mycobacterium tuberculosis; assay: Bactericidal activity against Mycobacterium tuberculosis H37Rv assessed as reduction in viable count at 48 uM incubated for 10 days by CV-AM staining based flow cytometry analysis; assay type: functional; conditions: time 10 day; outline: as §2
[16] = test system: Mycobacterium tuberculosis; assay: Bactericidal activity against Mycobacterium tuberculosis H37Rv assessed as reduction in viable count at 48 uM incubated for 14 days by CV-AM staining based flow cytometry analysis; assay type: functional; conditions: time 14 day; outline: as §2
[17] = test system: Mycobacterium tuberculosis; assay: Bactericidal activity against Mycobacterium tuberculosis H37Rv assessed as reduction in viable count at 96 uM incubated for 14 days by sytox green staining based flow cytometry analysis; assay type: functional, organism-based; conditions: time 14.0 day; outline: as §2
[18] = test system: Mycolicibacterium smegmatis; assay: Inhibition of cell wall biosynthesis in Mycobacterium smegmatis assessed as formation of cytoplasmic membrane phospholipids at 0.5 to 5 times MIC incubated for 6 hrs in presence of [14C]acetate by TLC based autoradiography analysis; assay type: functional, organism-based

In the case of FC(F)(F)Oc1ccc([C@H]2C[C@@H](CN3CCCC3)N2Cc2ccccc2OC(F)(F)F)cc1 (racemic), the logP [1] is reported as 6.93, the solubility kinetic at 5 min [2] is reported as 7 µM (≈ 3.32 µg/mL) and the microsomal CLint [3] is reported as greater than 150 µL/min/mg. For the same molecule, the “intrinsic clearance (CLint)” value [4] was less than 60 µL/min/mg, the efflux ratio at 2 h [5] was less than 1 and the inhibition [6] was “Active”. The inhibition [7] was “Active”.
Molecule COc1ccc([C@H]2C[C@@H](CN3CCCC3)N2Cc2ccccc2Br)cc1 (racemic) has a logP [1] of 4.68.
CC(C)NC[C@@H]1C[C@H](c2ccc(OC(F)(F)F)cc2)N1Cc1ccccc1OC(F)(F)F (racemic) gave an MIC99 [8] of 23 µM and a logP [1] of 6.92.
In the case of Brc1cc(Br)cc([C@H]2C[C@@H](CN3CCCC3)N2Cc2ccccc2Br)c1 (racemic), the microsomal CLint [3] is reported as greater than 150 µL/min/mg, the “intrinsic clearance (CLint)” value [4] is reported as less than 60 µL/min/mg and the IC50 [9] is reported as greater than 100 µM. For the same molecule, the IC50 [10] was greater than 100 µM, the Activity [11] was “Dose-Dependent Effect” and the Activity [12] was 0.79 log10CFU/ml. It also gave an Activity [13] of 1.9 log10CFU/ml, an Activity [14] of 0.067% and an Activity [15] of 0.065%. For the same molecule, the Activity [16] was 0.066%, the Activity [17] was “Active” and the inhibition [18] was “Active”. For the same molecule, the inhibition [6] was “Active” and the inhibition [7] was “Active”.
Molecule FC(F)(F)c1ccc(C2CCN(C[C@@H]3C[C@H](c4ccccc4)N3Cc3ccccc3Br)CC2)cc1 (racemic) has an MIC99 [8] of 100 µM and a logP [1] of 7.58.
In the case of CC(C)NC[C@@H]1C[C@H](c2ccc(OC(F)(F)F)cc2)N1Cc1ccccc1Br (racemic), the MIC99 [8] is reported as 23 µM and the logP [1] is reported as 6.26.
In the case of CC(C)NC[C@@H]1C[C@H](c2ccccc2)N1Cc1ccccc1Br (racemic), the MIC99 [8] is reported as 94 µM and the logP [1] is reported as 4.82.
For FC(F)(F)Oc1ccc(C2CCN(C[C@@H]3C[C@H](c4ccccc4)N3Cc3ccccc3Br)CC2)cc1 (racemic), the MIC99 [8] was 100 µM and the logP [1] was 8.14.
